Laboratory results from the RNAGym collection of RNA variant scans (doi:10.1002/anie.201605470).

B1: Osa-1-4 twister ribozyme (parent)
chain: CCGCCUAACACUGCCAAUGCCGGUCCCAAGCCCGGAUAAAAGUGGAGGGGGCGG

Variants of: B1
Assay: self-cleavage, relative activity (ratio to wild type); higher = more cleavage; co-transcriptional
Procedure, shortened: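 The 48 positions downstream of the cleavage site in a 54-nucleotide Oryza sativa twister ribozyme template were synthesised at 97 % wild-type base and 1 % of each other base. The template was transcribed in vitro at 37 °C for 2 h, with self-cleavage allowed during transcription. Reads with or without upstream sequence after deep sequencing marked cleavage status, and relative activity is fraction cleaved normalised to wild type.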

Variant | self-cleavage
CCGCCUAACACUACCAAUGCCGGUCCCAAGCCCGCAUAAAAGUGGAGGGGGCGG [G13A G35C] | 0.05
CCGCCUAACACUACCAAUGCCGGUCCCAAGCCCGUAUAAAAGUGGAGGGGGCGG [G13A G35U] | 0.08
CCGCCUAACACUACCAAUGCCGGUCCCAAGCCCGAAUAAAAGUGGAGGGGGCGG [G13A G35A] | 0.12
CCGCCUAACACUACCAAUGCCGGUCCCAAGCCCGGAUAAAAGUGGAGGGGUCGG [G13A G51U] | 0.04
CCGCCUAACACUACCAAUGCCGGUCCCAAGCCCGGAUAAAAGUGGAGGGGACGG [G13A G51A] | 0.05
CCGCCUAACACUACCAAUGCCGGUCCCAAGCCCGGAUAAAAGUGGAGGGGCCGG [G13A G51C] | 0.02
CCGCCUAACACUACCAAUGCCGGUCCCAAGCCCGGAUAAAAAUGGAGGGGGCGG [G13A G42A] | 0.05
CCGCCUAACACUACCAAUGCCGGUCCCAAGCCCGGAUAAAAUUGGAGGGGGCGG [G13A G42U] | 0.02
CCGCCUAACACUACCAAUGCCGGUCCCAAGCCCGGAUAAAACUGGAGGGGGCGG [G13A G42C] | 0.04
CCGCCUAACACAGCCAAUGCCGGUCCCAAGCCCGGAAAAAAGUGGAGGGGGCGG [U12A U37A] | 0.71
CCGCCUAACACAGCCAAUGCCGGUCCCAAGCCCGGAGAAAAGUGGAGGGGGCGG [U12A U37G] | 1
CCGCCUAACACAGCCAAUGCCGGUCCCAAGCCCGGACAAAAGUGGAGGGGGCGG [U12A U37C] | 1
CCGCCUAACACUACCAAUGCCGGUCCCAAGCCCGGAUAAAAGUCGAGGGGGCGG [G13A G44C] | 0.08
CCGCCUAACACUACCAAUGCCGGUCCCAAGCCCGGAUAAAAGUUGAGGGGGCGG [G13A G44U] | 0.07
CCGCCUAACACUACCAAUGCCGGUCCCAAGCCCGGAUAAAAGUAGAGGGGGCGG [G13A G44A] | 0.05
CCGCCUAACACUACCAAUGCCGGUCCCAAGCCCGGAUAAAAGUGGAGGGGGCGG [G13A] | 0.17
CCGCCUAACACAGCCAAUGCCGGGCCCAAGCCCGGAUAAAAGUGGAGGGGGCGG [U12A U24G] | 0.03
CCGCCUAACACAGCCAAUGCCGGACCCAAGCCCGGAUAAAAGUGGAGGGGGCGG [U12A U24A] | 0.07
CCGCCUAACACAGCCAAUGCCGGCCCCAAGCCCGGAUAAAAGUGGAGGGGGCGG [U12A U24C] | 0.08
CCGCCUAACACUACCAAUGCCGGUCCCAAGCCCGGAUAAAAGUGGAGGGGGCGA [G13A G54A] | 0.07
CCGCCUAACACUACCAAUGCCGGUCCCAAGCCCGGAUAAAAGUGGAGGGGGCGC [G13A G54C] | 0.06
CCGCCUAACACUACCAAUGCCGGUCCCAAGCCCGGAUAAAAGUGGAGGGGGCGU [G13A G54U] | 0.2
CCGCCUAACACUACCAAUGCCGGUCCCAAGCCCGGAUAAAAGUGGAGAGGGCGG [G13A G48A] | 0.03
CCGCCUAACACUACCAAUGCCGGUCCCAAGCCCGGAUAAAAGUGGAGUGGGCGG [G13A G48U] | 0.02

Variant | self-cleavage
CCGCCUAACACUACCAAUGCCGGUCCCAAGCCCGGAUAAAAGUGGAGCGGGCGG [G13A G48C] | 0.03
CCGCCUAACACUACCAACGCCGGUCCCAAGCCCGGAUAAAAGUGGAGGGGGCGG [G13A U18C] | 0.1
CCGCCUAACACUACCAAAGCCGGUCCCAAGCCCGGAUAAAAGUGGAGGGGGCGG [G13A U18A] | 0.09
CCGCCUAACACUACCAAGGCCGGUCCCAAGCCCGGAUAAAAGUGGAGGGGGCGG [G13A U18G] | 0.24
CCGCCUAACACGGCCAAUGCCGGUCCCAAGCCCGGAUAAAAGCGGAGGGGGCGG [U12G U43C] | 0.08
CCGCCUAACACGGCCAAUGCCGGUCCCAAGCCCGGAUAAAAGAGGAGGGGGCGG [U12G U43A] | 0.08
CCGCCUAACACGGCCAAUGCCGGUCCCAAGCCCGGAUAAAAGGGGAGGGGGCGG [U12G U43G] | 0.1
CCGCCUAACACUACCAAUGCCGGUCCCAACCCCGGAUAAAAGUGGAGGGGGCGG [G13A G30C] | 0.02
CCGCCUAACACUACCAAUGCCGGUCCCAAACCCGGAUAAAAGUGGAGGGGGCGG [G13A G30A] | 0.03
CCGCCUAACACUACCAAUGCCGGUCCCAAUCCCGGAUAAAAGUGGAGGGGGCGG [G13A G30U] | 0.02
CCGCCUAACACUACCAAUGCCGGUCCCAAGCCCGGAUAAAAGUGGAGGAGGCGG [G13A G49A] | 0.03
CCGCCUAACACUACCAAUGCCGGUCCCAAGCCCGGAUAAAAGUGGAGGUGGCGG [G13A G49U] | 0.02
CCGCCUAACACUACCAAUGCCGGUCCCAAGCCCGGAUAAAAGUGGAGGCGGCGG [G13A G49C] | 0.02
CCGCCUAACACGGCCAAUGCCGGUCCCAAGCCCGGAGAAAAGUGGAGGGGGCGG [U12G U37G] | 0.52
CCGCCUAACACGGCCAAUGCCGGUCCCAAGCCCGGAAAAAAGUGGAGGGGGCGG [U12G U37A] | 0.6
CCGCCUAACACGGCCAAUGCCGGUCCCAAGCCCGGACAAAAGUGGAGGGGGCGG [U12G U37C] | 0.55
CCGCCUAACACAGCCAAUGCCGGUCCCAAGCCCGGAUAAAAGAGGAGGGGGCGG [U12A U43A] | 0.13
CCGCCUAACACAGCCAAUGCCGGUCCCAAGCCCGGAUAAAAGCGGAGGGGGCGG [U12A U43C] | 0.11
CCGCCUAACACAGCCAAUGCCGGUCCCAAGCCCGGAUAAAAGGGGAGGGGGCGG [U12A U43G] | 0.09
CCGCCUAACACAGCCAAAGCCGGUCCCAAGCCCGGAUAAAAGUGGAGGGGGCGG [U12A U18A] | 0.91
CCGCCUAACACAGCCAAGGCCGGUCCCAAGCCCGGAUAAAAGUGGAGGGGGCGG [U12A U18G] | 0.76
CCGCCUAACACAGCCAACGCCGGUCCCAAGCCCGGAUAAAAGUGGAGGGGGCGG [U12A U18C] | 0.76
CCGCCUAACACUACCAAUGCCGGUCCCAAGCCCGGAUAAAAGUGGAGGGCGCGG [G13A G50C] | 0.06
CCGCCUAACACUACCAAUGCCGGUCCCAAGCCCGGAUAAAAGUGGAGGGAGCGG [G13A G50A] | 0.14
